Paper PMC5570473 (Nature chemical biology, 2017)
pIC50: −log10 of the molar value. Read-outs that look alike come from different tables or passages of the source. Peptide text beside a SMILES is read from it. * marks the point of attachment. Cbz = O=C(OCc1ccccc1)*

Legend:
A549 cells = test: Aggresome formation and clearance assay; format: cell-based, human; settings: for aggresome formation (ubiquitin, HDAC6, p62/SQSTM1 staining): 15 hours
Procedure, shortened: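 A549 cells were loaded with 5 μM MG132 for 15 h, washed free of it, then held ± a range of test compound concentrations for 24 h. They were fixed in 4% paraformaldehyde, permeabilised with 0.2% Triton X-100, blocked in 5% FBS/0.1% Triton X-100, immunostained for ubiquitin, HDAC6 or p62/SQSTM1, and imaged.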

Rpn11 = Rpn11 (Homo sapiens, UniProt O00487); test: In vitro Rpn11 activity assay; format: biochemical; settings: for effect of Zn(cyclen)^2+ on IC50 for Rpn11: 100 μM Zn(cyclen)^2+ present
Rpn11•Rpn8 heterodimer = Rpn11•Rpn8 heterodimer (Saccharomyces cerevisiae, UniProt P43588); test: Rpn11•Rpn8 di-Ub cleavage assay; format: biochemical; settings: 40 μM, 20 μM or 10 μM
Sequence of Rpn11•Rpn8 heterodimer (P43588 2-239 limits assumed): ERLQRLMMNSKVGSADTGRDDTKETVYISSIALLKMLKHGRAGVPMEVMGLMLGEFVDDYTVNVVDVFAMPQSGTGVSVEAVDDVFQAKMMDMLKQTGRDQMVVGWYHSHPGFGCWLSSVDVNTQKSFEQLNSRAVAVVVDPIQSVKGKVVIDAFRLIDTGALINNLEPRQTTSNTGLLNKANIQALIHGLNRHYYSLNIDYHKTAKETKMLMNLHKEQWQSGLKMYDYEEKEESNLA
Sequence of Rpn11•Rpn8 heterodimer (Q08723 1-179 partner limits assumed): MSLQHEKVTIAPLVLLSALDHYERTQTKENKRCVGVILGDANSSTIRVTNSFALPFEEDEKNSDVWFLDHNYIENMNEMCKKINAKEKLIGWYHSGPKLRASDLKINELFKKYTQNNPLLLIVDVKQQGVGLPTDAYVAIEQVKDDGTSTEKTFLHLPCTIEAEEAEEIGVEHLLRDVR
Procedure, shortened: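 Purified Rpn11•Rpn8 dimer (5 μM) was incubated at 30°C with K48-linked di-ubiquitin and varying test compound concentrations. The buffer was 40 mM HEPES pH 7.5, 100 mM NaCl, 100 mM KCl, 5% glycerol.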

[1] = mice ref 49; cited from earlier work
[2] = tested on: Hela cells stably expressing Ub^G76V-GFP; test: Ub^G76V-GFP accumulation assay; format: cell-based; settings: for accumulation of Ub^G76V-GFP: 5 μM, 4 hours
[3] = tested on: WT or nfe2l1^−/− MEF cells; test: Cell growth inhibition in WT versus Nrf1 knockout MEF cells; format: cell-based; settings: 72 hours
[4] = tested on: angiomotin K481 ubiquitination in 293T cells; test: Quantitative ubiquitination site profiling; format: cell-based, human; settings: 8 hours, 10 μM capzimin or 1 μM BTZ
Procedure, shortened: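 SILAC-labelled HEK293T cells were grown in Arg/Lys-free DMEM with 10% dialysed FBS, 1 mM pyruvate and 10 mg/L proline. At 80–90% confluence they were treated 8 h with 10 μM test compound (n=3), 1 μM bortezomib (n=4) or DMSO. Cells were trypsinised and pooled from three plates per treatment. Lysates were trypsin-digested with NEM alkylation, K-ε-GlyGly peptides enriched by antibody, and analysed by LC-MS.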

angiomotin in 293T cells = test: Pulldown of polyubiquitylated protein; format: cell-based; settings: 8 hours
Procedure, shortened: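 293T cells were treated 8 h with test compound, bortezomib or DMSO. Lysis was in 40 mM Tris-HCl pH 7.6, 5 mM NEM, 0.1% NP-40, followed by binding to TUBE2 agarose for 2 h at 4°C. Beads were washed three times in the same buffer with 150 mM NaCl, then eluted in SDS buffer. Eluates were immunoblotted for ubiquitin and angiomotin.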

[5] = tested on: K562 cell line (leukemia); test: NCI 60 panel, K562 cell line; format: cell-based; settings: Homo sapiens, K562, read-out: GI50 K562
HEK293T cells = test: Cellular imaging with optical zinc sensor; format: cell-based; settings: 10 μM
Procedure, shortened: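 HEK293T cells were transfected with a FRET zinc sensor and imaged 24–48 h later at 37°C/5% CO2 in phosphate-free HEPES-buffered HBSS, pH 7.4, with frames every minute. After 5 min resting FRET, 10 μM test compound or 0.5% DMSO was added (n=11 cells each). Calibration used 50 μM TPA, then 0.75 μM pyrithione plus 12 μM buffered zinc. Background-corrected FRET/CFP ratios were normalised to resting; error bars SEM.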

AMSH = AMSH (Homo sapiens, UniProt O95630); test: In vitro AMSH activity assay; format: biochemical
Sequence of AMSH (O95630 whole entry): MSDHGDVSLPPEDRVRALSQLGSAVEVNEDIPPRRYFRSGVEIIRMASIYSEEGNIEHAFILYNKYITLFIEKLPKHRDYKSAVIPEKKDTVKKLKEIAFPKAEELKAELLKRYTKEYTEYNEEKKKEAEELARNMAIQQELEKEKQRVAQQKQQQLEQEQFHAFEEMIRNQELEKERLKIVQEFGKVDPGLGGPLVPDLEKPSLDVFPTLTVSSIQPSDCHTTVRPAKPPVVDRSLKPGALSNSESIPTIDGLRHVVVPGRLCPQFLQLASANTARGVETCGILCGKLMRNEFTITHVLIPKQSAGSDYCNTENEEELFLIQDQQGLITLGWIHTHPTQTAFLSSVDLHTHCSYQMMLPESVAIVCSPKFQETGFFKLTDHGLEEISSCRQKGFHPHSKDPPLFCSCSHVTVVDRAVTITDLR

BRCC36 = BRCC36 (Homo sapiens, UniProt P46736); test: In vitro BRCC36 activity assay; format: biochemical
Procedure, shortened: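 BRISC complex (BRCC36, KIAA0157, BRCC45, MERIT40) was co-expressed in insect cells and purified to >95% by affinity and size exclusion. 1 nM BRISC was reacted with 80 nM DiUbK63-TAMRA, monitoring TAMRA fluorescence (ex 540/em 590 nm). Data were normalised to DMSO and fitted for IC50. With substrate far below KM, IC50 approximates Ki.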

[6] = tested on: WT or bortezomib-resistant RPE1 cells; test: Cell growth inhibition in WT and bortezomib-resistant RPE1 cells; format: cell-based; settings: 72 hours
Procedure, shortened: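 WT and bortezomib-resistant RPE1 cells received a concentration series of test compound for 72 h before CellTiter-Glo addition. Luminescence was normalised to DMSO control and fitted to a dose-response equation for GI50. Data are n=3 wells, from one representative of 3 independent experiments.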

HDAC6 = test: HDAC 6 activity assay; format: biochemical
SR cell line (leukemia) = test: NCI 60 panel, SR cell line; format: cell-based; settings: Homo sapiens, read-out: GI50 SR
HCT116 cells [7] = test: Cell growth inhibition, CellTiter-Glo, 72 hours; format: cell-based; settings: Homo sapiens, HCT-116, 72 h
Procedure, shortened: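 HCT116 cells were exposed to a test-compound concentration series for 72 h in normal or low-serum medium, then mixed with CellTiter-Glo. Luminescence was normalised to DMSO and a dose-response fit gave GI50. Data are n=3 wells, one representative of 3 independent experiments.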

HCT116 cells [8] = test: Immunoblot of UPS substrates, UPR and apoptosis markers; format: cell-based
Procedure, shortened: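 HCT116 cells were treated 6 h with 2 or 10 μM test compound, alongside 1 μM bortezomib, 10 μM CB5083 or 2 μg/ml tunicamycin. Lysates were immunoblotted for ubiquitin, p53, Hif1α, PERK, BiP, XBP1s, CHOP and GAPDH. For apoptosis, HCT116 cells were treated 24 h and blotted for PARP1, caspase3, pH2AX and GAPDH.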

[9] = tested on: NCI panel of 60 cancer cell lines; test: NCI panel of 60 cancer cell lines; format: cell-based; settings: Homo sapiens, read-out: median GI50 NCI 60 panel
26S proteasome = 26S proteasome (Saccharomyces cerevisiae, UniProt P43588); format: biochemical, yeast; settings: 20 μM, purified proteasomes
Procedure, shortened: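 Alexa488-labelled Rpn10-I27V13Pext (100 nM) was incubated with 10 nM purified yeast 26S proteasome at 30°C, ± 20 μM test compound. Aliquots were taken at 0, 30, 60, 90 and 120 min into SDS sample buffer and resolved by SDS-PAGE. Intact substrate was quantified by fluorescence gel imaging (488/520 nm).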

[10] = tested on: NCI-H460 (non-small cell lung cancer); test: NCI 60 panel, NCI-H460; format: cell-based; settings: Homo sapiens, NCI-H460, read-out: GI50 NCI-H460
glyoxalase I (GLO1) = glyoxalase I (GLO1) (Homo sapiens, UniProt Q04760); test: Human Glyoxalase 1 assay; format: biochemical
Sequence of glyoxalase I (GLO1) (Q04760 2-184 limits assumed): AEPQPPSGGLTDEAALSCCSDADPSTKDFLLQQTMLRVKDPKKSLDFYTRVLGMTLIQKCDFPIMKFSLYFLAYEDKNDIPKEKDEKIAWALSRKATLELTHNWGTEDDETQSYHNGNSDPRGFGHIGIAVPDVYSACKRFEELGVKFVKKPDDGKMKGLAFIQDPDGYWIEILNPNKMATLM
Procedure, shortened: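 Recombinant human GLO1 (40 ng) was preincubated 15–20 min with inhibitor in 100 mM sodium phosphate, pH 7.0. Substrate was then added, formed by letting glutathione and methylglyoxal stand 20 min in buffer (≤5% DMSO final). A240 was read every minute for 8 min. Rates were compared with no-inhibitor controls after subtracting no-enzyme background.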

carbonic anhydrase II = test: hCAII activity assay; format: biochemical, human
MCF7 (breast cancer) = test: NCI 60 panel, MCF7; format: cell-based; settings: Homo sapiens, MCF7, read-out: GI50 MCF7
MMP2 = test: MMP activity assay; format: biochemical, human
MMP12 = test: MMP activity assay; format: biochemical, human

## Sc1cccc2cccnc12 [8TQ, quinoline-8-thiol]
A549 cells
  clearance of MG132-induced aggresomes after MG132 removal and compound addition: not cleared
Rpn11
  mode of inhibition of Rpn11 / 26S proteasome: uncompetitive inhibition
  effect of Zn(cyclen)^2+ on IC50 for Rpn11: shifted the IC50 of both compounds to a higher value
Rpn11; details will be published elsewhere
  discrimination between Rpn11, BRCC36 and AMSH: did not distinguish between Rpn11, BRCC36, and AMSH
Rpn11; read-out: inhibition of Rpn11 activity in MBP library screen
  inhibition at 200 µM: > 50%
Rpn11•Rpn8 heterodimer
  inhibition of purified Rpn11•Rpn8 (K48 di-ubiquitin cleavage): inhibited purified Rpn11•Rpn8 heterodimer
[1]
  oral bioavailability: orally bioavailable
  tolerability: tolerated

## O=C(Sc1cccc2cccnc12)c1ccccc1Br [H18, S-(Quinolin-8-yl) 2-bromobenzothioate]
Rpn11
  effect of Zn(cyclen)^2+ on IC50 for Rpn11: shifted the IC50 of both compounds to a higher value

## CC(C)C[C@@H](C=O)NC(=O)[C@H](CC(C)C)NC(=O)[C@H](CC(C)C)NC(=O)OCc1ccccc1 [MG132, reference compound] (Cbz-Leu-Leu-Leu-aldehyde)
A549 cells
  aggresome formation (ubiquitin, HDAC6, p62/SQSTM1 staining): punctate staining characteristic of aggresomes
[2]
  accumulation of Ub^G76V-GFP: strong accumulation

## CC(C)C[C@H](NC(=O)[C@H](Cc1ccccc1)NC(=O)c1cnccn1)B(O)O [bortezomib, reference compound]
[3]
  sensitivity of Nrf1^−/− cell line compared to WT MEF: more sensitive
[4]
  up-regulation of angiomotin ubiquitination at K481: 2.4 fold

## O=C(NCCc1nccs1)c1cnc2c(SSc3cccc4cc(C(=O)NCCc5nccs5)cnc34)cccc2c1 [capzimin]
Angiomotin in 293T cells
  accumulation of high molecular weight species of angiomotin: strong accumulation
A549 cells
  aggresome formation (ubiquitin, HDAC6, p62/SQSTM1 staining): punctate staining characteristic of aggresomes
[5]
  GI50: 1000 nM
HEK293T cells
  reduction in total cellular zinc: ≤ 5%
Rpn11
  mode of inhibition of Rpn11 / 26S proteasome: uncompetitive inhibitor
Rpn11•Rpn8 heterodimer
  inhibition of purified Rpn11•Rpn8 (K48 di-ubiquitin cleavage): acted directly on Rpn11•Rpn8
AMSH
  mode of inhibition of AMSH: competitive inhibitor
BRCC36
  mode of inhibition of BRCC36: competitive inhibitor
[6]
  GI50 against WT versus bortezomib-resistant retinal pigment epithelial cells: same GI50
HDAC6
  preference for inhibiting Rpn11 compared to HDAC6: > 2 log
SR cell line (leukemia)
  GI50: 670 nM
HCT116 cells [7]; read-out: GI50 HCT116
  GI50: ~2000 nM
HCT116 cells [7]; read-out: GI50 HCT116 low serum
  GI50: 600 nM
HCT116 cells [8]
  effect on Nedd8-conjugated Cul1 (cellular Csn5): little effect
HCT116 cells [8]; 2 or 10 μM, 6 hours
  accumulation of ubiquitin conjugates and proteasome substrates p53, Hif1α, Nrf2: caused accumulation
HCT116 cells [8]; 24 hours
  apoptosis (processed caspase 3, cleaved PARP): induced apoptosis
HCT116 cells [8]; HCT116 and 293T cells
  unfolded protein response (phosphorylated PERK, XBP1s, CHOP): provoked a UPR response
[9]
  GI50: 3300 nM
26S proteasome
  influence on degradation of ubiquitin-independent substrate Rpn10-127^V13Pext: no influence
[2]
  accumulation of Ub^G76V-GFP: strong accumulation
[2]; after washout
  reversibility of inhibitory effect: reversible after washout
[10]
  GI50: 700 nM
Glyoxalase I (GLO1)
  pIC50: 4.37
Carbonic anhydrase II
  preference for inhibiting Rpn11 compared to carbonic anhydrase II: > 2 log
[3]
  sensitivity of Nrf1^−/− cell line compared to WT MEF: more sensitive
MCF7 (breast cancer)
  GI50: 1000 nM
[4]
  up-regulation of angiomotin ubiquitination at K481: ~ 16 fold
MMP2
  preference for inhibiting Rpn11 compared to MMP2: > 2 log
MMP12
  preference for inhibiting Rpn11 compared to MMP12: > 2 log
